Among the data in PMC10172704 (Poultry Science, 2023) are MIC values, retold here.

Common to all, as to assay: Microdilution broth MIC/MBC
What all share (conditions): synthesized identified peptides
For orientation: Broth dilution looks for growth in wells or tubes with falling amounts of substance.

One experiment relates to B. cereus DMST 5040. The experiment is classed as cell-based, Bacillus cereus. The gist of the method: (§1)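 Broth microdilution per CLSI guideline, modified. Strains grown 18 h on tryptic soy agar, adjusted to 0.5 McFarland, then diluted in 0.85% NaCl to about 5 × 10^5 CFU/mL final. Suspension mixed with test compound in microplate wells and incubated 37°C, 18 h. Growth inhibition read at 600 nm. Positive control: 20 µg/mL kanamycin. Experiments done 3 times.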

The subject of a further experiment is S. Typhimurium TISTR 292. In kind it is cell-based, Salmonella typhimurium. The gist of the method: as §1
The test system of a further experiment is S. aureus ATCC 29213. In kind it is cell-based, Staphylococcus aureus. The gist of the method:
as §1

Another experiment deals with E. coli TISTR 780. In kind it is cell-based. The gist of the method:
as §1

Ends that are not written are not given here.

A word on the MIC: it is the lowest concentration that inhibits growth of the organism. Read a low MIC as a more susceptible organism. With KVLPLPFGGRSPGGGA [KVLPLPFGGRSPGGGA], the MIC with B. cereus DMST 5040, in the experiment with S. Typhimurium TISTR 292, with S. aureus ATCC 29213 and in the experiment on E. coli TISTR 780 was more than 4 mM throughout.
VTLKVPGVTL [VTLKVPGVTL]: the MIC in the experiment on B. cereus DMST 5040, against S. Typhimurium TISTR 292, against S. aureus ATCC 29213 and in the experiment with E. coli TISTR 780 was more than 4 mM in each case.
Consider HAAHTTGLGGPF [HAAHTTGLGGPF], for which the minimum inhibitory concentration (MIC) in the experiment with B. cereus DMST 5040, against S. Typhimurium TISTR 292, against S. aureus ATCC 29213 and in the experiment with E. coli TISTR 780 was more than 4 mM each time.
CASALLGA [CASALLGA]: the minimum inhibitory concentration (MIC) in the experiment on B. cereus DMST 5040 was 4 mM; with S. Typhimurium TISTR 292, 4 mM; in the experiment with S. aureus ATCC 29213, 4 mM; against E. coli TISTR 780, more than 4 mM.
On to KGGDLGLFEPTL [KGGDLGLFEPTL], for which the MIC in the experiment on B. cereus DMST 5040 is 2 mM; in the experiment with S. Typhimurium TISTR 292 it was 2 mM; against S. aureus ATCC 29213, 2 mM; against E. coli TISTR 780, more than 4 mM.
